According to ChEMBL document CHEMBL4177761, “Highlights of the Structure-Activity Relationships of Benzimidazole Linked Pyrrolidines Leading to the Discovery of the Hepatitis C Virus NS5A Inhibitor Pibrentasvir (ABT-530)” (J Med Chem, 2018):
Where a chain is given by its changes, count along the chain named.

Columns and labels:
[1] = molecular target: T1, Nonstructural protein 5A (Hepatitis C virus) (UniProt Q5L478); experiment: Inhibition of NS5A Q30R mutant in HuH7 cell infected HCV genotype 1a H77 assessed as decrease in viral replication after 4 days by luciferase reporter gene assay relative to wild type protein; conditions: Hepatitis C virus (isolate H77)
T1 sequence (whole entry): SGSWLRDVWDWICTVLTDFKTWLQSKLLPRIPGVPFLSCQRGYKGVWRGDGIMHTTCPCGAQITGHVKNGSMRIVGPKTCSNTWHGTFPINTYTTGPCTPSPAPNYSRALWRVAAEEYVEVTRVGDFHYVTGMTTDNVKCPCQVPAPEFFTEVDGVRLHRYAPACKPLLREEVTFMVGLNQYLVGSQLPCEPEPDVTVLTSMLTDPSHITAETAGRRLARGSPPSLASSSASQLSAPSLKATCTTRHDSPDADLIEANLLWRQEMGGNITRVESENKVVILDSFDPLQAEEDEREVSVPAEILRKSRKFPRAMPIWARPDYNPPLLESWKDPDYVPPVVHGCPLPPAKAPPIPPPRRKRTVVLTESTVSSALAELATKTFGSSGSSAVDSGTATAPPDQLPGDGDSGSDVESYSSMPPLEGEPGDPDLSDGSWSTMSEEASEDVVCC
Method in brief: (§1)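 Stable subgenomic luciferase replicons in Huh-7 cells: genotype 1a-H77 carrying NS5A substitutions M28T, Q30E, Q30R, Y93C, Y93H or Y93N, tested alongside the wild-type replicon. Cells are incubated 4 days with compound in DMEM with 5% FBS. Luciferase read-out, EC50 by 4-parameter logistic fit, and fold change versus wild type.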

[2] = Apparent volume of distribution in dog at 1 mg/kg, iv by LC-MS method; assay type: ADME, organism-based, Canis lupus familiaris; conditions: in vivo, read-out: Vc
Method in brief: (§2)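 Single dose in dog or monkey, 1 mg/kg IV or 2.5 mg/kg PO. Plasma drug measured by LC-MS after acetonitrile protein precipitation with an internal standard. Quantified by linear regression of parent/internal-standard peak-area ratio against spiked standards.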

[3] = AUClast in monkey at 1 mg/kg, iv by LC-MS method; assay type: ADME, organism-based, Macaca mulatta; parameters: dose 1 mg/kg, time 0 - last, route intravenous; conditions: rhesus monkey, in vivo; method in brief: as §2
[4] = Plasma clearance in mouse at 3 mg/kg, iv by LC-MS method; assay type: ADME, organism-based
Method in brief: (§3)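 Single dose, 3 mg/kg, in mouse or rat. IV vehicle: DMSO:Tween 80:PEG-400:D5W 2:5:20:73 (v/v). PO vehicle: Phosol 53 MCT:PEG-400:Poloxamer 124:Cremophor RH40 40:20:20:20 (w/w). Acetonitrile protein precipitation, then LC-MS/MS in negative-ion MRM against an internal standard; LOQ ~20 ng/mL.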

[5] = test system: T2, Nonstructural protein 5A (Hepatitis C virus), Q5L478 [Y93H]; experiment: Inhibition of NS5A Y93H mutant in HuH7 cell infected HCV genotype 1b Con1 assessed as decrease in viral replication after 4 days by luciferase reporter gene assay relative to wild type protein; conditions: Hepatitis C virus (isolate Con1)
T2 sequence (whole entry): T1 sequence (whole entry) with Y93H
Method in brief: as §1, with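 “1b-Con1” for “1a-H77”, “NS5A” for “NS5A substitutions M28T, Q30E, Q30R, Y93C,”, “from a” for “by”, “expressed as” for “and”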

[6] = Apparent volume of distribution in mouse at 3 mg/kg, iv by LC-MS method; assay type: ADME, organism-based; conditions: in vivo, read-out: Vc; method in brief: as §3
[7] = Half life in monkey at 1 mg/kg, iv by LC-MS method; assay type: ADME, organism-based, Macaca mulatta; conditions: rhesus monkey, in vivo; method in brief: as §2
[8] = AUClast in monkey at 2.5 mg/kg, po by LC-MS method; assay type: ADME, organism-based, Macaca mulatta; parameters: dose 2.5 mg/kg, time 0 - last, route oral; conditions: rhesus monkey, in vivo; method in brief: as §2
[9] = AUClast in mouse at 3 mg/kg, po by LC-MS method; assay type: ADME, organism-based; parameters: dose 3 mg/kg, time 0 - last, route oral; conditions: in vivo; method in brief: as §3
[10] = AUClast in rat at 3 mg/kg, po by LC-MS method; assay type: ADME, organism-based; parameters: dose 3 mg/kg, route oral, time 0 - last; conditions: in vivo; method in brief: as §3
[11] = molecular target: T1, Nonstructural protein 5A (Hepatitis C virus); experiment: Inhibition of NS5A Q30E mutant in HuH7 cell infected HCV genotype 1a H77 assessed as decrease in viral replication after 4 days by luciferase reporter gene assay relative to wild type protein; conditions: Hepatitis C virus (isolate H77); method in brief: as §1
[12] = Drug level in mouse at 3 mg/kg, po at 24 hrs by LC-MS method; assay type: ADME, organism-based; conditions: in vivo, read-out: Drug uptake; method in brief: as §3
[13] = Cmax in dog at 2.5 mg/kg, po by LC-MS method; assay type: ADME, organism-based, Canis lupus familiaris; parameters: dose 2.5 mg/kg, route oral; conditions: in vivo; method in brief: as §2
[14] = Half life in rat at 3 mg/kg, iv by LC-MS method; assay type: ADME, organism-based; conditions: in vivo; method in brief: as §3
[15] = Drug level in dog at 2.5 mg/kg, po at 24 hrs by LC-MS method; assay type: ADME, organism-based, Canis lupus familiaris; conditions: in vivo, read-out: Drug uptake; method in brief: as §2
[16] = Tmax in mouse at 3 mg/kg, po by LC-MS method; assay type: ADME, organism-based; conditions: in vivo
[17] = molecular target: T1, Nonstructural protein 5A (Hepatitis C virus); experiment: Inhibition of NS5A M28T mutant in HuH7 cell infected HCV genotype 1a H77 assessed as decrease in viral replication after 4 days by luciferase reporter gene assay relative to wild type protein; conditions: Hepatitis C virus (isolate H77); method in brief: as §1
[18] = Oral bioavailability in mouse at 3 mg/kg by LC-MS method; assay type: ADME, organism-based; conditions: in vivo; method in brief: as §3
[19] = Half life in dog at 1 mg/kg, iv by LC-MS method; assay type: ADME, organism-based, Canis lupus familiaris; conditions: in vivo; method in brief: as §2
[20] = test system: T2, Nonstructural protein 5A (Hepatitis C virus), Q5L478 [Y93H]; experiment: Inhibition of NS5A Y93H mutant in HuH7 cell infected HCV genotype 1a H77 assessed as decrease in viral replication after 4 days by luciferase reporter gene assay relative to wild type protein; conditions: Hepatitis C virus (isolate H77); method in brief: as §1
[21] = Half life in monkey at 2.5 mg/kg, po by LC-MS method; assay type: ADME, organism-based, Macaca mulatta; conditions: rhesus monkey, in vivo; method in brief: as §2
[22] = Oral bioavailability in monkey at 2.5 mg/kg by LC-MS method; assay type: ADME, organism-based, Macaca mulatta; conditions: rhesus monkey, in vivo; method in brief: as §2
[23] = Half life in rat at 3 mg/kg, po by LC-MS method; assay type: ADME, organism-based; conditions: in vivo; method in brief: as §3
[24] = Tmax in dog at 2.5 mg/kg, po by LC-MS method; assay type: ADME, organism-based, Canis lupus familiaris; conditions: in vivo; method in brief: as §2
[25] = Oral bioavailability in dog at 2.5 mg/kg by LC-MS method; assay type: ADME, organism-based, Canis lupus familiaris; conditions: in vivo; method in brief: as §2
[26] = Tmax in monkey at 2.5 mg/kg, po by LC-MS method; assay type: ADME, organism-based, Macaca mulatta; conditions: rhesus monkey, in vivo; method in brief: as §2
[27] = Plasma clearance in monkey at 1 mg/kg, iv by LC-MS method; assay type: ADME, organism-based, Macaca mulatta; conditions: rhesus monkey; method in brief: as §2

## COC(=O)N[C@H](C(=O)N1CCC[C@H]1c1nc2cc([C@H]3CC[C@H](c4cc5nc([C@@H]6CCCN6C(=O)[C@@H](NC(=O)OC)[C@@H](C)OC)[nH]c5cc4F)N3c3cc(F)c(N4CCC(c5ccc(F)cc5)CC4)c(F)c3)c(F)cc2[nH]1)[C@@H](C)OC [PIBRENTASVIR]
[1]
  fold change (FC): 1.7
[2]
  Vd: 0.1 L/kg
[3]
  AUC(0-t): 6470 ng·h/mL
[4]
  clearance: < 3 mL/h/kg
[5]
  fold change (FC): 0.6
[6]
  Vd: 0.09 L/kg
[7]
  half-life: 498 min
[8]
  AUC(0-t): 2250 ng·h/mL
[9]
  AUC(0-t): 20000 ng·h/mL
[10]
  AUC(0-t): 3600 ng·h/mL
[11]
  fold change (FC): 2.4
[12]
  concentration at 24 h: 467 nM
[13]
  Cmax: 562 nM
[14]
  half-life: 372 min
[15]
  concentration at 24 h: 82 nM
[16]
  Tmax: 11 h
[17]
  fold change (FC): 2.1
[18]
  bioavailability: 7.9%
[19]
  half-life: 426 min
[20]
  fold change (FC): 6.7
[21]
  half-life: 341 min
[22]
  bioavailability: 14.1%
[23]
  half-life: 420 min
[24]
  Tmax: 3.67 h
[25]
  bioavailability: 29.8%
[26]
  Tmax: 4 h
[27]
  clearance: 2.5 mL/min/kg
